From ChEMBL document CHEMBL3864128, “Syntheses of new 3-thiazolyl coumarin derivatives, in vitro α-glucosidase inhibitory activity, and molecular modeling studies” (Eur J Med Chem, 2016)

Test: Inhibition of alpha-glucosidase (unknown origin) using PNP glycoside as substrate preincubated for 30 mins followed by substrate addition after 60 mins by spectrophotometric analysis
Design: species or system Homo sapiens
Summary of the method: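 Enzyme activity run in 50 mM phosphate buffer, pH 6.8, containing 5% v/v DMSO. Inhibitors pre-incubated with enzyme 30 min at 37 °C, then PNP glycoside substrate added and reaction run 60 min at 37 °C. Absorbance read at 400 nm. Triplicate runs at five concentrations spanning the IC50 estimated in a first round; means adopted.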

Row | SMILES | IC50 [µM]
1 | O=C(Nn1c(-c2cc3ccccc3oc2=O)cs/c1=N\c1cccc(Br)c1)c1ccccc1O | 4.06
2 | COc1ccc(/N=c2\scc(-c3cc4ccccc4oc3=O)n2NC(=O)c2ccccc2)cc1 | 6.5
3 | O=C(Nn1c(-c2cc3ccccc3oc2=O)cs/c1=N\c1ccc(Cl)c(Cl)c1)c1ccccc1O | 0.12
4 | CC(C)(C)c1ccc(C(=O)Nn2c(-c3cc4ccccc4oc3=O)cs/c2=N\c2ccc(Cl)c(Cl)c2)cc1 | 0.78
5 | COc1cc(OC)cc(C(=O)Nn2c(-c3cc4ccccc4oc3=O)cs/c2=N\c2cccc(Br)c2)c1 | 9.19
6 | COc1ccc(/N=c2\scc(-c3cc4ccccc4oc3=O)n2NC(=O)c2ccc(C(C)(C)C)cc2)cc1 | 1.4
7 | COc1ccc(/N=c2\scc(-c3cc4ccccc4oc3=O)n2NC(=O)c2cc(OC)cc(OC)c2)cc1 | 8.1
8 | COc1ccc(C(=O)Nn2c(-c3cc4ccccc4oc3=O)cs/c2=N\c2ccc(Cl)c(Cl)c2)c(OC)c1 | 2.5

Other lines, results leading:

Row | IC50 [µM] | SMILES
9 | 9.45 | COc1ccc(/N=c2\scc(-c3cc4ccccc4oc3=O)n2NC(=O)c2ccc(Br)cc2)cc1
10 | 1.1 | COc1ccc(/N=c2\scc(-c3cc4ccccc4oc3=O)n2NC(=O)c2ccccc2O)cc1
11 | 7.4 | COc1ccc(/N=c2\scc(-c3cc4ccccc4oc3=O)n2NC(=O)c2ccc(OC)cc2OC)cc1
12 | 2.9 | COc1ccc(/N=c2\scc(-c3cc4ccccc4oc3=O)n2NC(=O)c2ccc(C)cc2C)cc1
13 | 16.2 | COc1ccc(/N=c2\scc(-c3cc4ccccc4oc3=O)n2NC(=O)c2ccccc2OC)cc1
14 | 3.6 | COc1ccc(/N=c2\scc(-c3cc4ccccc4oc3=O)n2NC(=O)c2ccc(OC)cc2)cc1
